# Bioassay records deposited in PubChem BioAssay by Johns Hopkins Ion Channel Center.
# Sampled rows, rich in hits. Any-hit rate of the full collection: about 3.5%.
# MrgX1 antagonist – blocks BAM8-22 activation of human MrgX1 receptor; Q96LB2; 310,000 tested, 1.3% active; B-score at 10 µM; MRGX1-HEK293 calcium flux, Fluo-4, BAM8-22 antagonism; stronger effect = lower value;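 active means calcium-response B-score plate-corrected more than 3 library SD below zero, starting fluorescence within 5 deviations, no agonist response on first addition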;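 further: peak minus trough fluorescence over baseline after final BAM8-22 challenge near maximal dose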
# Target sequence (Q96LB2 whole entry, looked up): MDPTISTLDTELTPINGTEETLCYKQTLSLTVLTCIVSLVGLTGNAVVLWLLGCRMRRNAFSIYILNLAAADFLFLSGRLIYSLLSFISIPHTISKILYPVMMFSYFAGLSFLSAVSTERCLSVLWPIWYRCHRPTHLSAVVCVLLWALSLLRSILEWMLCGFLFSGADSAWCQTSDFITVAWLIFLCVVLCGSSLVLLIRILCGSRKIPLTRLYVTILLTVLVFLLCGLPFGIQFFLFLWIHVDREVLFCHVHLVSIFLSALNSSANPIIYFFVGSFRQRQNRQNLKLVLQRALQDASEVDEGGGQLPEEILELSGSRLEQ
# RGS4 pot – RGS4 potentiation or activation. HEK293 M3R/inducible RGS4, carbachol calcium flux Fluo4; stronger effect = lower value. 310,000 tested, 0.92% active. B-score at 10 µM. AID 463111;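 active means B-score of the integrated calcium signal more than 4 SD below the library mean, with starting fluorescence not abnormally high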;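 further: negative B-score means reduced calcium response which marks RGS4 activation or potentiation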
#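 test system = M3R-expressing HEK293 line, RGS4 induced by doxycycline | probe or stimulus = carbachol at ECmax as muscarinic agonist stimulus | timing = dye loading 30 min 37 °C, buffer rest 30 min RT | signal = calcium dye Fluo4 fluorescence | evaluation = B score from integrated fluorescence ratio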
# MrgX1 allo act – human MrgX1 positive allosteric modulation, primary screen. Q96LB2. MrgX1-HEK293, Fluo-4 calcium flux, FDSS; stronger effect = higher value. B-score at 10 µM. 310,000 tested, 0.63% active;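 active means plate-corrected calcium response at least 3 library SD above typical, normal starting fluorescence, not activating the receptor alone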;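 further: compound read alongside a low EC10 to EC30 dose of BAM8-22 agonist; peak minus trough fluorescence over baseline measured at the second addition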
# MrgX1 agonist – human MrgX1 receptor agonism, primary screen; Q96LB2; B-score at 10 µM; MrgX1-HEK293 cells, Fluo-4 calcium fluorescence, agonist mode; stronger effect = higher value; 310,000 tested, 0.44% active;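 active means calcium response B-score plate-corrected fluorescence ratio at least 3 library SD, with starting fluorescence B-score inside 5 SD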
#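 Assay system: stable human MrgX1 HEK293 cell line. Quantity: 15,000 cells per well. Schedule: cells plated overnight, dye loaded 0.5 h 37 °C, 0.5 h room temperature. Detection: Fluo-4 NW calcium-flux fluorescence, kinetic read. Read-out basis: peak-minus-minimum fluorescence over baseline, converted to B scores. Control set: positive and negative control wells on each plate.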
# RGS4 inh – inhibitors of human RGS4; HEK293 M3R/RGS4 inducible, Fluo-4 calcium flux; stronger effect = higher value; triggered by carbachol at its EC20; B-score at 10 µM; 310,000 tested, 0.45% active;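 active means B-score, a plate-corrected calcium signal, over three deviations above library mean, with baseline fluorescence within five deviations of library mean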;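 further: RGS4 expression induced by doxycycline in cells with stable M3 receptor; B-score is computed from the integrated fluorescence ratio over baseline after carbachol; higher B-score means a larger calcium signal and so more RGS4 inhibition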
# Target sequence (P49798 whole entry, looked up): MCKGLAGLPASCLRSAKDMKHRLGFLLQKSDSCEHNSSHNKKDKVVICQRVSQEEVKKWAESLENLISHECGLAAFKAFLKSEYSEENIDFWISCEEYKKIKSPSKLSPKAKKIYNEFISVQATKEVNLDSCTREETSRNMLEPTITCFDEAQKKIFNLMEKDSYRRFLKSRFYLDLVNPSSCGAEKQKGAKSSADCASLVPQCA
# Numbers without * were called inactive; i = inactive; nt = not tested or not shown; ! = not active in a repeat.
SMILES,MrgX1 antagonist,RGS4 pot,MrgX1 allo act,MrgX1 agonist,RGS4 inh
COc1ccc(Br)cc1C(=O)Nc1cccc(NC(=O)c2ccco2)c1,i,i,i,i,i
N#C/C(=C\c1ccccc1)C(=O)N(c1ccccn1)C1CCCCC1,i,i,i,33*,i
COc1ccc(/C=C/c2c([N+](=O)[O-])c(=O)n(C)c(=O)n2C)c(OC)c1,i,i,i,i,i
Cc1ccc(NC(=O)O/N=C/c2ccc(N(C)C)cc2)cc1,i,i,i,i,i
CSc1nnc(NC(=O)c2cc(=O)c3cc(C)cc(C)c3o2)s1,i,i,10*,i,i
CC1=NNC(=O)C1C(c1cccc(O)c1)C(C#N)C#N (stereo not given),i,i,i,i,i
COc1ccc(NC(=O)COC(=O)c2ccc(Cl)c(S(N)(=O)=O)c2)c([N+](=O)[O-])c1,i,i,i,i,i
COc1ccc(CC(=O)Nc2ccc(-c3nnc(-c4ccccc4)o3)cc2)cc1OC,i,i,i,i,i
O=C(COC(=O)/C=C/c1cn(-c2ccccc2)nc1-c1ccc2c(c1)OCCO2)NC1CCS(=O)(=O)C1 (stereo not given),i,-8.5*,i,i,i
CCOC(=O)[C@@H]1[C@H]2COc3cc(OC)ccc3[C@H]2N2C(=O)N(c3ccc(C(F)(F)F)cc3)C(=O)[C@@]12C,i,i,i,i,i
COC(=O)C1=C(C)N(Cc2ccco2)C(=O)/C1=C\c1ccc([N+](=O)[O-])cc1,i,i,i,28*,i
CN1[C@@H]2CC[C@H]1CC(OC(=O)C(CO)c1ccccc1)C2 (stereo not given in full),i,-7*,i,i,i
COc1ccc(OC)c(/C=C2\SC(=S)N(C(C(=O)O)c3ccccc3)C2=O)c1 (stereo not given),i,i,i,53*,i
COc1ccc(CNC(=O)CN(Cc2ccccc2)S(=O)(=O)c2ccc(Cl)cc2)cc1,-4.9*,i,i,i,i
CCOC(=O)CSc1ccc(C(=O)NCCCN2CCOCC2)cc1[N+](=O)[O-],i,-8.2*,i,i,i
COCCNC(=O)C(c1ccco1)N(C(=O)Cn1nnc2ccccc21)c1ccc(C)cc1C (stereo not given),i,i,7.9*,i,i
CCN1/C(=C/c2cc[n+](C)cc2)C=Cc2cc(C)ccc21,-7*,nt,i,i,nt
Nc1cc(=O)[nH]c(SCC(=O)N2CCCCC2)n1,i,i,i,i,i
CCN=C1SC(C(=O)Nc2cccc(C)c2)CC(=O)N1CC (stereo not given),i,-7.4*,i,i,i
COC(=O)CCC(C)N1CCC(Oc2ccc(C(=O)N3CCCC3)cc2)CC1 (stereo not given),i,i,i,i,i
COc1ccc(O[C@H]2C=C[C@@H](c3ccccc3)O[C@@H]2CO/N=C(\C)CCC(=O)OC[C@H]2O[C@H](c3ccccc3)C=C[C@@H]2Oc2ccc(OC)cc2)cc1,-7.2*,i,i,i,i
Cc1nn(Cc2ccccc2)c(C)c1NC(=O)CSc1n[nH]c(C)c1[N+](=O)[O-],i,i,i,i,i
COc1ccc(S(=O)(=O)NC2CCSc3ccccc32)cc1OC (stereo not given),i,i,i,i,i
O=C(Nc1cccc(C(F)(F)F)c1)c1ccc2nc(-c3ccco3)c(-c3ccco3)nc2c1,-5.6*,i,i,i,i
O=C(NNC(=S)NC(=O)c1ccccc1)c1ccc([N+](=O)[O-])cc1,i,i,i,77*,i
SMILES,MrgX1 antagonist,RGS4 pot,MrgX1 allo act,MrgX1 agonist,RGS4 inh
N#CC1(C#N)[C@@H](C(=O)C23CC4CC(CC(C4)C2)C3)C12CCOCC2,-6.6*,i,i,i,i
O=S(=O)(Nc1nc2ccccc2nc1Nc1ccc2c(c1)OCCO2)c1cccs1,i,i,i,i,i
CCN1CCc2nc3sc(C(=O)N4CCc5ccccc5C4)c(N)c3cc2C1,i,i,i,i,i
COc1ccc(CNC(=O)c2cncc(Br)c2)cc1,i,i,i,i,i
CC(=O)c1ccc(OCC(=O)NC2CCS(=O)(=O)C2)cc1 (stereo not given),i,i,i,i,i
Cc1cc(Cl)ccc1Oc1ncnc2oc(-c3ccccc3)cc12,i,i,12*,i,i
CCOC(=O)C(C(=O)OCC)C(C(=O)OCC)N1CCOCC1 (stereo not given),i,i,i,31*,i
Cc1ccc(-c2csc3ncnc(N4CCN(c5ccccc5O)CC4)c23)cc1,i,i,i,i,i
C[C@@H](NC(=O)C1(c2ccccc2)CCN(C(=O)OC(C)(C)C)CC1)C(=O)N[C@@H](C(=O)O)c1ccccc1,i,i,i,i,i
COC(=O)C(Cc1ccccc1)N1CCS(=O)(=O)CC1 (stereo not given),i,i,i,i,i
COc1ccccc1CCn1cnc2c3cc(C)ccc3n(C)c2c1=O,i,-7*,i,i,i
COCc1ccc(C(=O)N(C)CC2CCCN(CCc3ccc(OC)cc3)C2)o1 (stereo not given),i,-7.5*,i,i,i
Fc1ccc(C2C3=C(Nc4ncnn42)c2ccccc2OC3c2ccncc2)cc1 (stereo not given),i,i,i,i,i
CC(=O)NC(Cc1ccc(F)cc1)C(=O)NC1CCN(C(=O)Nc2cccc(C)c2)CC1 (stereo not given),i,i,i,i,i
Cc1nc2ccccn2c1C(=O)N=Nc1c(O)n(CCC(C)C)c2ccccc12,i,-7.3*,i,i,i
COc1ccc(/C=C(\NC(=O)c2cccs2)C(=O)Nc2cccc3ccccc23)cc1OC,i,i,i,28*,i
Cc1c(C(=O)N/N=C/c2ccoc2)cccc1[N+](=O)[O-],i,i,i,i,i
COc1ccccc1-n1c(-c2ccccc2)c[n+]2c1CCc1ccccc1-2,i,-7.9*!,i,i,i
CCc1ccc(NC(=O)CCCNC(=O)Cn2cnc3sc(C)c(C)c3c2=O)cc1,i,i,i,i,i
Cc1nn(-c2ccccc2)c(N2CCCC2)c1/C=N/NC(=O)c1ccccc1O,-7.2*,i,i,i,i
CCCCNc1c(-c2cccc(-c3cc(C(C)=O)cs3)c2)nc2ccc(C)cn12,i,-7.1*,i,i,i
Cc1ccc(/C=C2/NC(=O)N(Cc3ccccc3F)C2=O)s1,-7.5*,i,i,i,i
CC1(c2nnc(-c3ccc(Cl)cc3)o2)CC(c2cccc(Cl)c2)=NO1 (stereo not given),-5.9*,i,i,i,i
COc1ccc(CN(CC(=O)NC2CCCC2)C(=O)CCC(=O)Nc2nc(C)cs2)cc1,i,i,i,i,i
